Measurements from ChEMBL document CHEMBL5360562 (Eur J Med Chem, 2023).

Columns and labels:
Acinetobacter baumannii [1] = experiment: Potentiation of Azithromycin antibacterial activity against Acinetobacter baumannii AB5075 assessed as azithromycin MIC at 20 uM incubated for 16 hrs by broth microdilution method; assay type: functional
Escherichia coli [2] = experiment: Antibacterial activity against Escherichia coli ATCC 25922 assessed as inhibition of bacterial growth incubated for 16 hrs by broth microdilution method; assay type: functional
How it was run: (§1)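 Standalone MIC by broth microdilution. 6 h day cultures in cation-adjusted Mueller-Hinton broth (CAMHB) diluted to 5×10^5 CFU/mL. Compound added from 10 mM DMSO stock to 200 μM (highest concentration), then twofold serial dilution. Incubated stationary at 37 °C for 16 h.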

Acinetobacter baumannii [3] = experiment: Potentiation of Clarithromycin antibacterial activity against Acinetobacter baumannii AB5075 assessed as clarithromycin MIC at 5 uM incubated for 16 hrs by broth microdilution method; assay type: functional
Acinetobacter baumannii [4] = experiment: Potentiation of erythromycin antibacterial activity against Acinetobacter baumannii AB5075 assessed as erythromycin MIC at 10 uM incubated for 16 hrs by broth microdilution method; assay type: functional
Acinetobacter baumannii [5] = experiment: Potentiation of Azithromycin antibacterial activity against Acinetobacter baumannii AB5075 assessed as azithromycin MIC at 5 uM incubated for 16 hrs by broth microdilution method; assay type: functional
Acinetobacter baumannii [6] = experiment: Potentiation of Clarithromycin antibacterial activity against Acinetobacter baumannii AB5075 assessed as clarithromycin MIC at 10 uM incubated for 16 hrs by broth microdilution method; assay type: functional
Acinetobacter baumannii [7] = experiment: Antibacterial activity against Acinetobacter baumannii AB5075 assessed as reduction in bacterial growth incubated for 16 hrs by broth microdilution method; assay type: functional
Acinetobacter baumannii [8] = experiment: Potentiation of Clarithromycin antibacterial activity against Acinetobacter baumannii AB4498 assessed as clarithromycin MIC at 10 uM incubated for 16 hrs by broth microdilution method; assay type: functional
Pseudomonas aeruginosa [9] = experiment: Potentiation of Clarithromycin antibacterial activity against Pseudomonas aeruginosa PAO1 assessed as clarithromycin MIC at 20 uM incubated for 16 hrs by broth microdilution method; assay type: functional
How it was run: (§2)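 Checkerboard-style potentiation by broth microdilution. 6 h day cultures in CAMHB diluted to 5×10^5 CFU/mL. Adjuvant added from 10 mM DMSO stock at fixed concentration throughout. […] Controls: antibiotic alone, adjuvant alone, media only. Incubated stationary at 37 °C for 16 h. MIC is lowest concentration with no visible growth; fold reduction taken against the antibiotic-alone lane.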

Acinetobacter baumannii [10] = experiment: Potentiation of rifampicin antibacterial activity against Acinetobacter baumannii AB5075 assessed as rifampicin MIC at 10 uM incubated for 16 hrs by broth microdilution method; assay type: functional
Acinetobacter baumannii [11] = experiment: Potentiation of Clarithromycin antibacterial activity against Acinetobacter baumannii AB5075 assessed as clarithromycin MIC at 30 uM incubated for 16 hrs by broth microdilution method; assay type: functional
[12] = Stability of compound in human plasma assessed as parent compound remaining measured at 4 hrs; assay type: ADME, cell-free
How it was run: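 Compound at 20 μM final in human plasma (from 10 mM DMSO stock), 37 °C; aliquots at 0, 30, 60, 120, 240 min quenched in internal standard in 1:1 ACN/MeOH, centrifuged, supernatant analysed by UPLC-MRM. Peak-area ratio to internal standard expressed as % parent remaining relative to 0 min; half-life calculated.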

Acinetobacter baumannii [13] = experiment: Potentiation of Clarithromycin antibacterial activity against Acinetobacter baumannii AB5075 assessed as clarithromycin MIC at 1.5 uM incubated for 16 hrs by broth microdilution method; assay type: functional; how it was run: as §2
Pseudomonas aeruginosa [14] = experiment: Potentiation of Clarithromycin antibacterial activity against Pseudomonas aeruginosa PAO1 assessed as clarithromycin MIC at 30 uM incubated for 16 hrs by broth microdilution method; assay type: functional
Escherichia coli [15] = experiment: Potentiation of Clarithromycin antibacterial activity against Escherichia coli ATCC 25922 assessed as clarithromycin MIC at 3.75 uM incubated for 16 hrs by broth microdilution method; assay type: functional
Acinetobacter baumannii [16] = experiment: Potentiation of Clarithromycin antibacterial activity against Acinetobacter baumannii AB5711 assessed as clarithromycin MIC at 10 uM incubated for 16 hrs by broth microdilution method; assay type: functional
Acinetobacter baumannii [17] = experiment: Potentiation of rifampicin antibacterial activity against Acinetobacter baumannii AB5075 assessed as rifampicin MIC at 30 uM incubated for 16 hrs by broth microdilution method; assay type: functional
Acinetobacter baumannii [18] = experiment: Potentiation of Clarithromycin antibacterial activity against Acinetobacter baumannii AB5075 assessed as fold reduction in clarithromycin MIC at 10 uM incubated for 16 hrs by broth microdilution method; assay type: functional; how it was run: as §2
Acinetobacter baumannii [19] = experiment: Potentiation of erythromycin antibacterial activity against Acinetobacter baumannii AB5075 assessed as erythromycin MIC at 2.5 uM incubated for 16 hrs by broth microdilution method; assay type: functional
Acinetobacter baumannii [20] = experiment: Potentiation of Azithromycin antibacterial activity against Acinetobacter baumannii AB5075 assessed as azithromycin MIC at 7.5 uM incubated for 16 hrs by broth microdilution method; assay type: functional
Acinetobacter baumannii [21] = experiment: Potentiation of erythromycin antibacterial activity against Acinetobacter baumannii AB5075 assessed as erythromycin MIC at 7.5 uM incubated for 16 hrs by broth microdilution method; assay type: functional
Acinetobacter baumannii [22] = experiment: Potentiation of erythromycin antibacterial activity against Acinetobacter baumannii AB5075 assessed as erythromycin MIC at 20 uM incubated for 16 hrs by broth microdilution method; assay type: functional
Acinetobacter baumannii [23] = experiment: Potentiation of Clarithromycin antibacterial activity against Acinetobacter baumannii AB5075 assessed as fold reduction in clarithromycin MIC at 7.5 uM incubated for 16 hrs by broth microdilution method; assay type: functional; how it was run: as §2
Klebsiella pneumoniae = experiment: Antibacterial activity against Klebsiella pneumoniae ATCC BAA-2146 assessed as inhibition of bacterial growth incubated for 16 hrs by broth microdilution method; assay type: functional; how it was run: as §1
[24] = Therapeutic index, ratio of IC50 for antiproliferative against human HepG2 cells assessed as reduction in cell viability to MIC for potentiation of Clarithromycin antibacterial activity against Acinetobacter baumannii […] assessed as clarithromycin MIC; assay type: toxicity, cell-based; details: read-out: TI
Escherichia coli [25] = experiment: Potentiation of Clarithromycin antibacterial activity against Escherichia coli ATCC 25922 assessed as clarithromycin MIC at 3 uM incubated for 16 hrs by broth microdilution method; assay type: functional
Acinetobacter baumannii [26] = experiment: Potentiation of Clarithromycin antibacterial activity against Acinetobacter baumannii AB5674 assessed as clarithromycin MIC at 10 uM incubated for 16 hrs by broth microdilution method; assay type: functional
Pseudomonas aeruginosa [27] = experiment: Antibacterial activity against Pseudomonas aeruginosa PAO1 assessed as inhibition of bacterial growth incubated for 16 hrs by broth microdilution method; assay type: functional
How it was run: as §1, with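 “h. OD600 read; MIC is lowest concentration with <10% growth versus positive control.” for “h.”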

Acinetobacter baumannii [28] = experiment: Potentiation of Clarithromycin antibacterial activity against Acinetobacter baumannii AB3785 assessed as clarithromycin MIC at 10 uM incubated for 16 hrs by broth microdilution method; assay type: functional
Acinetobacter baumannii [29] = experiment: Potentiation of rifampicin antibacterial activity against Acinetobacter baumannii AB5075 assessed as rifampicin MIC at 5 uM incubated for 16 hrs by broth microdilution method; assay type: functional
How it was run: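 A. baumannii AB5075 6 h day cultures in CAMHB subcultured to 5×10^5 CFU/mL; adjuvant added from 10 mM DMSO stock at fixed concentration, then rifampicin (DMSO) twofold serially diluted in adjuvant-containing broth. Antibiotic-alone and adjuvant-alone control lanes.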

SMILES: Cl.Cl.Nc1nc(-c2ccc(NC(=O)Nc3cccc(-c4c[nH]c(N)n4)c3F)cc2F)c[nH]1
- MIC (Acinetobacter baumannii [1]): ≤ 0.062 µg/mL
- MIC (Escherichia coli [2]): 12.5 µM
- MIC (Acinetobacter baumannii [3]): ≤ 0.062 µg/mL
- MIC (Acinetobacter baumannii [4]): ≤ 0.062 µg/mL
- MIC (Acinetobacter baumannii [5]): 1 µg/mL
- MIC (Acinetobacter baumannii [6]): ≤ 0.062 µg/mL
- MIC (Acinetobacter baumannii [7]): > 200 µM
- MIC (Acinetobacter baumannii [8]): ≤ 0.062 µg/mL
- MIC (Pseudomonas aeruginosa [9]): 16 µg/mL
- MIC (Acinetobacter baumannii [10]): 0.007 µg/mL
- MIC (Acinetobacter baumannii [11]): ≤ 0.062 µg/mL
- Stability [12]: 76%
- MIC (Acinetobacter baumannii [13]): 2 µg/mL
- MIC (Pseudomonas aeruginosa [14]): 0.5 µg/mL
- MIC (Escherichia coli [15]): 0.125 µg/mL
- MIC (Acinetobacter baumannii [16]): ≤ 0.062 µg/mL
- MIC (Acinetobacter baumannii [17]): 0.001 µg/mL
- fold change (FC) (Acinetobacter baumannii [18]): >=512
- MIC (Acinetobacter baumannii [19]): 32 µg/mL
- MIC (Acinetobacter baumannii [20]): 0.5 µg/mL
- MIC (Acinetobacter baumannii [21]): 0.25 µg/mL
- MIC (Acinetobacter baumannii [22]): ≤ 0.062 µg/mL
- fold change (FC) (Acinetobacter baumannii [23]): >=512
- MIC (Klebsiella pneumoniae): > 200 µM
- selectivity ratio [24]: 287
- MIC (Escherichia coli [25]): 4 µg/mL
- MIC (Acinetobacter baumannii [26]): ≤ 0.062 µg/mL
- MIC (Pseudomonas aeruginosa [27]): 256 µM
- MIC (Acinetobacter baumannii [28]): ≤ 0.062 µg/mL
- MIC (Acinetobacter baumannii [29]): 0.125 µg/mL
